Screening data: PubChem BioAssay, The Scripps Research Institute Molecular Screening Center
IMP-1 inhibitor: blocks Pseudomonas aeruginosa IMP-1 metallo-beta-lactamase | purified IMP-1, nitrocefin hydrolysis, epi-absorbance fluorescence | inhibition, % at 5.6 µM | hit rate 0.45% among 290,000;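 active = inhibition above the mean plus 3 SD of all compounds in the same screening run, cut at about 4.5% in these data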
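Material – recombinant IMP-1 enzyme, purified · Amount – IMP-1 0.2 nM before substrate addition · Medium – HEPES buffer pH 7.1 with ZnSO4 and Brij 35 · Timing – 25 °C, 15 min preincubation, 25 min reaction · Measured by – plate fluorescence quenching by hydrolysis product, ex 480/em 530 nm · Read-out – percent enzyme inhibition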
PAFAH2 inh: PAFAH2 (human) inhibition; Q99487; recombinant PAFAH2, FP-rhodamine activity probe, fluorescence polarization; inhibition, % at 3.39 µM; hit rate 0.99% among 340,000; AID 492956;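 active = inhibition above the mean over all tested compounds plus 3 SD, cut at about 30% in these data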;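 also: inhibitors block probe labeling of enzyme so polarization drops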
PAFAH1B2 inh: blocks human PAF acetylhydrolase 1b catalytic subunit 2; P68402; recombinant PAFAH1B2, FP-rhodamine activity probe, fluorescence polarization; inhibition, % at 3.39 µM; hit rate 1.2% among 340,000;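 active = inhibition above the mean of all tested compounds plus 3 SD, cut at about 24% in these data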
Target sequence (P68402 whole entry, looked up): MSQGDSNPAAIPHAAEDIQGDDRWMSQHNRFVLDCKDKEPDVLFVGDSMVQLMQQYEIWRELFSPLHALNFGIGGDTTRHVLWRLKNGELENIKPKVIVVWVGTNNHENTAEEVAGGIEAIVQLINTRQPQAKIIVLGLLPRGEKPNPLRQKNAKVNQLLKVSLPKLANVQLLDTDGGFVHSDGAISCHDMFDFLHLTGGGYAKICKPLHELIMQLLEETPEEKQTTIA
PAFAH1B3 FP inh: blocks human PAF acetylhydrolase 1B catalytic subunit 3; hit rate 0.28% among 340,000; recombinant PAFAH1B3, FP-rhodamine probe, fluorescence polarization; inhibition, % at 3.39 µM; Q15102;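 active = inhibition above the screen-wide average of all tested compounds plus 3 SD, cut at about 25% in these data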
Target sequence (Q15102 whole entry, looked up): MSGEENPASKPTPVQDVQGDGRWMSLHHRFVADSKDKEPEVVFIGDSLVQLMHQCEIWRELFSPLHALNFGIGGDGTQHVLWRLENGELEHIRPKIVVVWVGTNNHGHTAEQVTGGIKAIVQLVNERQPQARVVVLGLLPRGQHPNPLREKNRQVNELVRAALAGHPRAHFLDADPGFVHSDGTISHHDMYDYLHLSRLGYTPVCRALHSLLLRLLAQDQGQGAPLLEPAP
pPAFAH FP inh: inhibitors of human plasma PAF acetylhydrolase (pPAFAH). Q13093. recombinant pPAFAH, FP-rhodamine probe fluorescence polarization. inhibition, % at 3.39 µM. hit rate 1.5% among 330,000. AID 463082;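 active = inhibition above the mean inhibition across the screen plus 3 SD, cut at about 25% in these data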;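 also: inhibitors block binding of the rhodamine activity-based probe so polarization drops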
VIM-2 inh: blocks Pseudomonas aeruginosa VIM-2 metallo-beta-lactamase; purified VIM-2, nitrocefin hydrolysis, epi-absorbance fluorescence; inhibition, % at 5.6 µM; hit rate 0.89% among 290,000;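 active = inhibition above the mean of all tested compounds plus 3 SD, cutoff set per screening run, cut at about 7.5% in these data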;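 also: red hydrolysis product quenches plate fluorescence so inhibitors raise well fluorescence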
PAFAH2 confirm: confirmation of human PAFAH2 inhibitors. recombinant PAFAH2, FP-rhodamine activity probe, fluorescence polarization. inhibition, % at 3.39 µM. hit rate 65% among 2,300. shares compounds with PAFAH2 inh;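 active = mean inhibition over three repeats above a set limit taken from the earlier primary screen, cut at about 30% in these data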;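 also: inhibitor blocks binding of rhodamine activity probe so polarization falls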
A number is an active result; - = inactive; . = no result shown. Compounds with a hit are over-represented: about 3.6% of the library has one in this group of screens.

SMILES	IMP-1 inhibitor	PAFAH2 inh	PAFAH1B2 inh	PAFAH1B3 FP inh	pPAFAH FP inh	VIM-2 inh	PAFAH2 confirm
COc1cc(N)c(Cl)cc1C(=O)OCC(=O)N(C)C1CCCCC1	.	54.8	-	-	-	.	30.5
Cc1ccc(S(=O)(=O)Nc2ccccc2C(=O)OC(C)C(=O)Nc2ccc3ccccc3c2)cc1[N+](=O)[O-] (configuration not stated)	-	-	-	-	-	-	.
CC(CNC(=O)COC(=O)c1ccco1)c1ccccc1 (configuration not stated)	.	57	-	-	-	.	48
COc1ccc(C(=O)n2cnc(N)n2)cc1	-	-	-	-	-	-	.
N#CCC(=O)Nc1ccc(C(=O)OCC(=O)NC2CCCc3ccccc32)cc1 (configuration not stated)	.	43	-	-	-	.	38
O=c1oc(-c2cccc([N+](=O)[O-])c2)nc2ccccc12	-	43	-	-	-	-	48
COc1ccc(CCNC(=O)c2ccc(NC(=O)CC3SC(N4CCCCC4)=NC3=O)cc2)cc1 (configuration not stated)	.	-	-	-	.	.	.
CCOC(=O)C1=CN(Cc2ccco2)S(=O)(=O)NC1c1ccc(Br)cc1F (configuration not stated)	.	-	-	-	-	.	-
O=C(COC(=O)c1ccc(O)cc1)Nc1ccccc1	-	92	-	-	-	-	80
O=c1oc(-c2ccc(Br)o2)nc2ccccc12	-	60	-	-	-	-	65
Cc1cc(C(=O)OCC(=O)Nc2cccc(S(=O)(=O)N3CCOCC3)c2)c(C)o1	-	36	-	-	-	-	-
Cc1cc(O)cc2c1C1CCC3(C)C(=O)CCC3C1C=C2 (configuration not stated)	.	-	-	-	.	.	.
CCOc1ccc2oc(C(=O)OCC(=O)NC3CCCC3)c(C)c2c1	.	55	-	-	-	.	32
Cc1cc(C(=O)O)cc(S(=O)(=O)Nc2c(C)nn(C)c2C)c1C	.	-	-	-	-	.	.
CCOc1cc(C(=O)OCC(=O)Nc2ncc(Cl)c(C)c2Cl)ccc1OCC(=O)N1CCOCC1	-	55	-	-	-	-	54
O=C(COC(=O)CCCN1C(=O)c2cccc3cccc(c23)C1=O)Nc1ccc(Cl)cc1	-	48	-	-	-	-	-
C[C@@H]1CN([C@@H](C)CO)C(=O)c2cccc(NC(=O)Nc3ccccc3)c2O[C@H]1CN(C)C(=O)Nc1cccc2ccccc12	.	-	-	-	-	.	.
O=C1C=CC(=O)N1CCCCCCCCCCN1C(=O)C=CC1=O	.	-	-	-	.	.	.
NS(=O)(=O)c1cccc(NC(=O)c2ccccc2NS(=O)(=O)c2ccc(F)cc2)c1	-	42	-	-	-	-	47
CN(C)c1ccc(NC(=O)CSc2nnc(-c3ccco3)c(-c3ccco3)n2)cc1	-	-	-	-	-	-	.
Cc1cccc(C(=O)NC2CC3CCC(C2)N3C)c1 (configuration not stated)	.	-	-	-	.	.	.
CCOc1ccc(OCC(=O)OCC(=O)NCC2CCCO2)cc1 (configuration not stated)	.	-	-	-	-	.	.
COCCNC(=O)c1cc2c(=O)[nH]c3ccccc3c2s1	-	-	-	-	-	-	.
O=C(OCc1nnc(-c2ccc(Br)cc2)o1)c1ccco1	-	54	-	-	-	-	42
O=C(Nc1ccccc1C(=O)NCCc1ccccc1)c1cnccn1	-	32	-	-	-	-	-
SMILES	IMP-1 inhibitor	PAFAH2 inh	PAFAH1B2 inh	PAFAH1B3 FP inh	pPAFAH FP inh	VIM-2 inh	PAFAH2 confirm
N=C1C=CC(=C(c2ccc(N)cc2)c2ccc(N)cc2)C=C1	.	-	-	-	.	.	.
N/C(=N\OC(=O)c1ccc2c(c1)OCO2)c1ccc(Cl)cc1	-	33	-	-	-	-	30
N/C(Cc1ccc(Cl)cc1)=N\OC(=O)C1CCCCC1	-	40.5	-	-	-	-	41.7
CC(=O)c1c(C)[nH]c(C(=O)OCC(=O)N2CCc3ccccc32)c1C	-	44	-	-	-	-	-
CC1C/C(=N/N2C(=O)CSC2=S)CC(C)(C)C1 (configuration not stated)	-	-	-	-	-	-	.
O=C(CC12CC3CC(CC(C3)C1)C2)NCC(=O)N1CCCC1	-	75	-	-	-	-	71
Cc1c(NC(=O)CSc2nc3ccccc3c(=O)n2C(C)C)c(=O)n(-c2ccccc2)n1C	.	-	-	-	-	.	.
CC(=O)c1cccc(NC(=O)COC(=O)C2=COCCO2)c1	-	44	-	-	-	-	38
CC(=O)NC(=O)COC(=O)c1ccc2ncsc2c1	-	-	-	-	-	-	.
CCN1CCCC1CNC(=O)CN(C)S(=O)(=O)c1ccc(Cl)cc1 (configuration not stated)	-	-	-	-	-	-	.
COc1cc(OC)cc(C(=O)Nc2cccc3cccnc23)c1	-	-	-	-	-	-	.
COc1ccccc1C(=O)N1CCN(CCNC(=O)C(=O)Nc2ccc(Br)c(C)c2)CC1	-	-	-	-	-	-	.
Cn1cccc1C(=O)OCC(=O)N1CCc2ccccc21	.	31	-	-	-	.	-
Cc1cccc(C)c1NC(=O)CNC(=O)C(C)NC(C)c1ccccc1Br (configuration not stated)	.	-	-	-	-	.	.
O=c1oc(-c2ccco2)nc2sc3c(c12)CCCC3	-	72	-	-	-	-	63
C/C=C/C(=O)OCC(=O)Nc1ccc(C)c(S(=O)(=O)N(C)C)c1	-	57	-	-	-	-	48
Cc1ccc(S(=O)(=O)N2CCOCC2)cc1NC(=O)COC(=O)c1cccc(Cl)c1Cl	.	41	-	-	.	.	-
CCOc1ncccc1C(=O)OCC(=O)Nc1ccc(C)c(S(=O)(=O)N2CCOCC2)c1	-	75	-	-	-	-	76
O=c1c2c(nc3cc(-c4ccccc4)[nH]n13)CCS2	-	43	-	-	-	-	-
COc1ccc(/C=C/C(=O)OCC(=O)N2CCCCCC2)cc1OC	.	33	-	-	-	.	-
N#Cc1ccccc1NC(=O)COC(=O)c1c[nH]c2ccccc12	.	69	-	-	.	.	67
Cc1sc2nc(-c3ccccc3)oc(=O)c2c1C	-	81	-	-	-	-	65
CCOc1cc(S(=O)(=O)NCCCN2CCOCC2)c(C)cc1C	-	-	-	-	.	-	.
C=CCNC(=O)c1onc(CSc2ccccc2CC)c1C(=O)O	-	48.7	-	-	-	-	36.4
Cc1onc(-c2c(F)cccc2Cl)c1C(=O)Nc1cc(S(=O)(=O)N2CCCCC2)ccc1O	.	-	-	-	.	.	.
Cc1cc(C(=O)CCC(=O)NCC(=O)Nc2c(C)cccc2C)c(C)s1	.	-	-	-	-	.	.
CCOC(=O)Cc1c(C)nc2c(-c3cccc(Br)c3)c[nH]n2c1=O	-	33	-	-	-	-	-
CCCCCC(=O)Nc1nc(C)c(-c2csc(Nc3ccc(Cl)cc3)n2)s1	-	-	-	-	-	-	.
